# Most compounds without a hit are left out; they make up all but 2.8% or so of the library.
# NPY2 pot ag: human NPY-Y2 potentiation or agonism, primary screen; P49146; cells expressing NPY-Y2, potentiator/agonist read-out; activation, % at 3.6 µM; hit rate 0.45% among 220,000; AID 1359; in the data active = activation above about 27%;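 also: cells stimulated with NPY near EC25 plus isoproterenol at EC100; 0% = vehicle plus submaximal agonist and 100% = vehicle plus saturating agonist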
# Target sequence (P49146 whole entry, looked up): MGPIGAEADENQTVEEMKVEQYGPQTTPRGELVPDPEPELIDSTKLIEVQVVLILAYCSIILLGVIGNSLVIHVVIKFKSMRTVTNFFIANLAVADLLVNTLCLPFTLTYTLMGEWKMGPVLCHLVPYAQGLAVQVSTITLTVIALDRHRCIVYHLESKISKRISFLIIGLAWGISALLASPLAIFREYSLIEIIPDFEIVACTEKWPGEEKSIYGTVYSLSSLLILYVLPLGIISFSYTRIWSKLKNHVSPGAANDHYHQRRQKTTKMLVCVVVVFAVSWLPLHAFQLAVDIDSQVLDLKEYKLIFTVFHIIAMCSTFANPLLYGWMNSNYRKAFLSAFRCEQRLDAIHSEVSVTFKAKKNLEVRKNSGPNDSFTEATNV
# PGE2 EP2 inh: blocks the human prostaglandin E2 receptor EP2 | P43116 | C6 glioma cells expressing human EP2, cAMP TR-FRET; cells stimulated with saturating PGE2 | inhibition, % at 25 µM | hit rate 0.52% among 260,000;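 active = percent inhibition above 40 after rounding to a whole number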;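 also: rat C6 glioma host cells with rolipram phosphodiesterase inhibitor present; the protocol text gives 20 µM as final concentration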
# NPY1 pot ag: potentiators or agonists of human neuropeptide Y receptor Y1 | NPY-Y1 expressing cells, potentiator/agonist activation | activation, % at 3.6 µM | hit rate 0.37% among 220,000 | AID 1304; in the data active = activation above about 33%, passing the limit was not always enough;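 also: cells stimulated with NPY at EC10 then isoproterenol at EC100; 0% = low agonist plus stimulus and 100% = saturating agonist plus stimulus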
# NPY Y1 blocker: blocks the human neuropeptide Y Y1 receptor. AID 1040. inhibition, % at 3.6 µM. P25929. HEK293-CNG Y1 cells, membrane potential fluorescence; NPY at EC95, then isoproterenol. hit rate 1% among 200,000;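 active = inhibition above the campaign mean inhibition of all tested compounds plus 3 SD, cut at about 20% in these data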;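 also: 0% = DMSO wells given NPY plus isoproterenol and 100% = isoproterenol alone without NPY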
#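 Material: HEK293 Y1/CNG channel cell line | Also added: NPY (25 nM), isoproterenol (1 µM), Ro 20-1724 (25 µM) | Compound: One concentration, 3.6 µM, in 0.4% DMSO | Schedule: 3 h dye uptake, 1 h room-temperature compound, 45 min post-isoproterenol | Signal: Membrane-potential fluorescent dye readout | Read-out: % inhibition of NPY effect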
# EP2 modulator: EP2 receptor (human) modulation | P43116 | EP2-expressing cells, cAMP HTRF FRET, PGE2 co-stimulation | induction, % at 25 µM | hit rate 0.83% among 260,000 | AID 940;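 active = compounds whose cAMP rise, as percent of the full-agonist control response, exceeds 60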;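 also: rat C6 glioma line stably carrying human EP2 under a CMV promoter; the protocol text gives 20 µM as final concentration; 100% = response of wells given 1 µM PGE2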
# NPY-Y2 antag: blocks the human neuropeptide Y Y2 receptor; NPY-Y2 expressing cells, antagonist mode; inhibition, % at 2.7 µM; hit rate 0.99% among 140,000; in the data active = inhibition above about 17%;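 also: 0% = vehicle with agonist challenge and 100% = reference antagonist with challenge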
# NPY-Y1 antag ct: human NPY-Y1 antagonism in NPY-Y2 counter-screen; shares compounds with NPY-Y2 antag; cell-based NPY-Y1 antagonism counterscreen; inhibition, % at 3.6 µM; hit rate 19% among 710; in the data active = inhibition above about 20%;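 also: cells challenged with NPY then isoproterenol with cAMP sensed through a CNG channel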
# NPY2 antag conf: human NPY-Y2 antagonism, confirmation. inhibition, % at 2.8 µM. HEK293 NPY-Y2 CNG channel, membrane potential fluorescence. AID 1257. hit rate 32% among 710. shares compounds with NPY-Y2 antag;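 active = mean inhibition of triplicate wells above the hit cutoff set in the primary screen, cut at about 17% in these data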;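 also: 0% = DMSO with NPY challenge and 100% = BIIE0246 high control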
# EP2 confirm: EP2 receptor cAMP induction, counter-screens negative; AID 1080; calls only at 20 µM (by protocol); C6 glioma EP2 cells, cAMP HTRF induction; plus low (about EC15) PGE2 agonist; hit rate 47% among 1,300; shares compounds with EP2 modulator;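 active = cAMP induction above 50% in the main assay while under 30% in all four parallel counter assays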;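 also: rat C6 glioma cells stably expressing human EP2 receptor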
# Numbers without * were called inactive; i = inactive; x = not tested or not shown; ! = a repeat was not active.
SMILES,NPY2 pot ag,PGE2 EP2 inh,NPY1 pot ag,NPY Y1 blocker,EP2 modulator,NPY-Y2 antag,NPY-Y1 antag ct,NPY2 antag conf,others
COCCCN1C(=O)C(O)=C(C(=O)c2ccco2)C1c1cccc(OC)c1 (centres undefined),x,15,x,x,17,x,x,x,
O=C(CN1C(=O)[C@H]2CCCN2C(=O)c2ccccc21)NC1CCCCC1,x,4,x,x,6,x,x,x,
CCOC(=O)N1CCC(NC(=O)CSCc2nc(-c3cccc(OC)c3)oc2C)CC1,6,2,12,-3,15,24*,2,2,
COC(=O)c1ccc(CCC2CCN(C(=O)c3cnn(C)c3C)CC2)cc1,x,4,x,x,-33,x,x,x,
Cc1ccc(C)c(NC(=O)COc2ccc(S(=O)(=O)N3CCCC3)cc2)c1,x,9,x,x,5,x,x,x,
O=C(CNc1ccc2c(c1)OCO2)N/N=C\c1ccccc1Cl,-9,15,-42,10,-23,40*,4,9,
CCN(CC)CCCN1C(=O)c2oc3ccccc3c(=O)c2C1c1cccc(OC)c1OC (centres undefined),-3,9,-7,-2,18,19*,0,3,
CCOc1ccc(-n2c(-c3ccccc3)nnc2-c2ccccc2)cc1,-24,5,-32,10,53,21*,7,15,
CCCCCC(=O)NC(=S)Nc1ccc(Br)cc1C,-1,6,13,1,20,20*,10,19*,
COc1ccc(-n2c(COc3cccc4ccccc34)nnc2SCC#N)cc1,-3,10,-17,16,7,18*,6,6,EP2 confirm=i
O=C(Cc1cccs1)OCC(=O)c1ccco1,15,10,32,1,3,2,x,x,
CC(C)CC(c1nnnn1Cc1ccco1)N1CCN(C2CCCC2)CC1 (centres undefined),-21,9,-27,10,12,19*,7,4,
OCCC1CN(Cc2cccn2-c2ccccn2)CCN1C1CCCC1 (centres undefined),-3,2,-8,-1,-15,x,x,x,
CC1(C)CC(=O)C=C(NCc2ccc(Cl)c(Cl)c2)C1,-4,2,-15,13,-2,18*,9,7,
OC(COc1ccccc1)CN1CCN(Cc2ccc3c(c2)OCO3)CC1 (centres undefined),0,10,2,5,13,x,x,x,
Cc1ccc(SCCNC(=O)/C=C/c2ccc(Cl)cc2)cc1,-1,10,-23,9,-86,19*,29*,39*,
CCc1nc(N(CC)CC)c2oc3ccccc3c2n1,-9,10,-15,14,61*,19*,9,6,
COc1ccc2[nH]c(=O)c(CN(CCCO)C(=S)Nc3ccc(C)cc3)cc2c1,x,10,x,x,-38,x,x,x,
CCN1C(=O)C(Cc2nc3ccccc3c(=O)n2-c2ccccc2)c2ccccc21 (centres undefined),-7,6,-19,11,5,23*,5,9,
COc1ccc(/C=C/C(=O)NC(C)CCc2ccccc2)cc1 (centres undefined),3,13,2,19,-51,22*,11,7,
O=S(=O)(Nc1ccc(N=Nc2ccccc2)cc1)c1ccccc1,8,14,20,-3,5,-2,x,x,
CCc1nc(SCC(=O)N2CCCCC2C)c2ccccc2n1 (centres undefined),x,12,x,x,56,x,x,x,
Cc1cc(Cl)ccc1OCCCC(=O)N1CCCc2ccccc21,-23,x,-16,19,37,27*,23*,40*,
CCc1nn(CC(=O)N2CCCC(C)C2)c(=O)c2cc3ccsc3n12 (centres undefined),x,x,x,x,-1,x,x,x,
CCn1c2cc(C)sc2c2cnn(CC(=O)N3CCCC3)c(=O)c21,x,x,x,x,5,x,x,x,
SMILES,NPY2 pot ag,PGE2 EP2 inh,NPY1 pot ag,NPY Y1 blocker,EP2 modulator,NPY-Y2 antag,NPY-Y1 antag ct,NPY2 antag conf,others
Cc1ccc2cccc(NC(=S)NC(=O)c3ccccc3)c2n1,-51,11,-48,14,-17,22*,20*,43*,
CCNc1cc(Cl)nc(SC)n1,4,x,7,7,26,25*,-1,1,
Cc1cccc(COCC(CC(C)C)N2CCN(C(=O)c3ccc(C(F)(F)F)cc3)CCC2=O)c1 (centres undefined),-4,6,-23,13,33,14,x,x,
O=C(CSc1nc(O)c(Cc2ccc(F)cc2)c(=O)[nH]1)Nc1cccc2ccccc12,x,9,x,x,-35,x,x,x,
Cc1ccc(N(C)S(=O)(=O)c2cccc(C(=O)Nc3nc4ccccc4[nH]3)c2)cc1,-17,13,-2,10,-57,23*,42*,20*,
COc1cc(C)cc2nc3ccccc3n12,x,17,x,x,-28,x,x,x,
O=C(NC1CCCCC1)NC1(C(=O)N2CCc3ccccc32)CCCCC1,x,8,x,x,-31,x,x,x,
Cc1ccccc1OCC(O)Cn1c(=N)n(CCN2CCOCC2)c2ccccc21 (centres undefined),-2,3,-16,30*!,-7,28*,10,7,
CNC(=S)N/N=C/c1ccccc1Cl,-2,2,-16,4,-3,19*,2,1,
CC(C)n1c(C(=O)OCC(=O)NCc2ccc3c(c2)OCO3)cc2sccc21,-3,14,-28,6,-8,22*,8,8,
COc1ccc(CN(Cc2cccnc2)Cc2ccco2)cc1Cn1ccnc1,x,5,x,x,5,x,x,x,
CCOc1nc(SCCOc2ccc(Cl)cc2Cl)nc(N(C)C)n1,-16,6,-39,10,49,20*,20,44*,
COC(=O)c1c(NC(=O)CSc2nnc(-c3ccco3)n2Cc2ccccc2)sc(C)c1C,1,4,18,10,52,11,x,x,EP2 confirm=i
Cc1cc(Nc2ccccc2)c2c([N+](=O)[O-])cc(C)c(C)c2n1,-14,9,-23,1,46,4,x,x,
COc1ccc(-c2cc(C(=O)NCc3cn(C)nc3C)c3ccccc3n2)cc1OC,0,9,7,3,-8,4,x,x,
CCn1c(=O)n(CC(=O)N2CCNC(=O)C2(C)C)c2cccnc21,x,x,x,x,-20,x,x,x,
CCOc1ccc(CC(=O)N2CCCC(c3ncncc3-c3cc(C)no3)C2)cc1 (centres undefined),x,x,x,x,-29,x,x,x,
Clc1cccc(CSc2nnc(-c3ccccn3)n2Cc2ccco2)c1,-13,4,22,-1,42,20*,12,8,
